Laboratory results from ChEMBL document CHEMBL4689842, “EUbOPEN Chemogenomics Library wave 1” (2021).

System: HEK-293T
Test: Multiplex assay against HEK293T;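 as to Population Tubulin-Different-Phenotype (%): share of the cells with healthy nuclei that show this phenotype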
Assay type: toxicity, cell-based
Settings: human
Summary of the method: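 Phenotypes for tubulin, mitochondrial mass and membrane permeability are expressed as per cents of healthy-nucleus cells. Cells were stained live at seeding with Hoechst33342, BioTracker Green Microtubule Cytoskeleton Dye, MitoTracker Red and Annexin V Alexa Fluor 680, then imaged after compound addition on a CQ1 microscope at 37°C and 5% CO2. Machine-learning gating in CellPathfinder separated Hoechst high-intensity objects from normal cells, divided normal cells by nuclear state (healthy, pyknosed, fragmented) and divided pyknosed cells into mitotic or apoptotic.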

[1] = 12 h, 1 µM, compound concentration 1 uM, replicate 1
[2] = 12 h, 1 µM, compound concentration 1 uM, replicate 2
[3] = 12 h, 10 µM, compound concentration 10 uM, replicate 1
[4] = 12 h, 10 µM, compound concentration 10 uM, replicate 2
[5] = 24 h, 1 µM, compound concentration 1 uM, replicate 1
[6] = 24 h, 1 µM, compound concentration 1 uM, replicate 2
[7] = 24 h, 10 µM, compound concentration 10 uM, replicate 1
[8] = 24 h, 10 µM, compound concentration 10 uM, replicate 2
[9] = 48 h, 1 µM, compound concentration 1 uM, replicate 1
[10] = 48 h, 1 µM, compound concentration 1 uM, replicate 2
[11] = 48 h, 10 µM, compound concentration 10 uM, replicate 1
[12] = 48 h, 10 µM, compound concentration 10 uM, replicate 2

Q: For CCOC(=O)c1c(C)[nH]c2ccc3c(c12)CN1CCc2cc(OC)ccc2C1O3 (centres undefined), which “Population Apoptotic (%)” value [1] is on record?
A: 61%

Q: And the “Population Fragmented Nuclei (%)” value [1]?
A: 14%

Q: And the “Population Healthy Nuclei (%)” value [1]?
A: 30%

Q: And the “Population Hoechst High Intensity Objects (%)” value [1]?
A: 14%

Q: And the “Population Membrane Permeable-Phenotype (%)” value [1]?
A: 1%

Q: And the “Population Mitochondria Different-Phenotype (%)” value [1]?
A: 100%

Q: What about the “Population Mitotic Cells (%)” value [1] of the same compound?
A: 38%

Q: What about the “Population Normal (%)” value [1] of the same compound?
A: 85%

Q: What about the “Population Pyknosed Nuclei (%)” value [1] of the same compound?
A: 54%

Q: What about the “Total Cell Count” value [1] of the same compound?
A: 228

Q: What about the “Population Apoptotic (%)” value [2] of the same compound?
A: 36%

Q: What about the “Population Fragmented Nuclei (%)” value [2] of the same compound?
A: 4%

Q: What about the “Population Healthy Nuclei (%)” value [2] of the same compound?
A: 28%

Q: And the “Population Hoechst High Intensity Objects (%)” value [2]?
A: 5%

Q: And the “Population Membrane Permeable-Phenotype (%)” value [2]?
A: 5%

Q: And the “Population Mitochondria Different-Phenotype (%)” value [2]?
A: 88%

Q: What about the “Population Mitotic Cells (%)” value [2] of the same compound?
A: 63%

Q: What about the “Population Normal (%)” value [2] of the same compound?
A: 94%

Q: What about the “Population Pyknosed Nuclei (%)” value [2] of the same compound?
A: 67%

Q: And the “Population Tubulin-Different-Phenotype (%)” value [2]?
A: 86%

Q: What about the “Total Cell Count” value [2] of the same compound?
A: 132

Q: What about the “Population Apoptotic (%)” value [3] of the same compound?
A: 90%

Q: What about the “Population Fragmented Nuclei (%)” value [3] of the same compound?
A: 12%

Q: And the “Population Hoechst High Intensity Objects (%)” value [3]?
A: 20%

Q: What about the “Population Membrane Permeable-Phenotype (%)” value [3] of the same compound?
A: 0%

Q: And the “Population Mitochondria Different-Phenotype (%)” value [3]?
A: 100%

Q: What about the “Population Mitotic Cells (%)” value [3] of the same compound?
A: 9%

Q: What about the “Population Normal (%)” value [3] of the same compound?
A: 79%

Q: What about the “Population Pyknosed Nuclei (%)” value [3] of the same compound?
A: 76%

Q: What about the “Population Tubulin-Different-Phenotype (%)” value [3] of the same compound?
A: 95%

Q: What about the “Total Cell Count” value [3] of the same compound?
A: 266

Q: What about the “Population Apoptotic (%)” value [4] of the same compound?
A: 88%

Q: What about the “Population Fragmented Nuclei (%)” value [4] of the same compound?
A: 5%

Q: And the “Population Healthy Nuclei (%)” value [4]?
A: 10%

Q: And the “Population Hoechst High Intensity Objects (%)” value [4]?
A: 12%

Q: What about the “Population Membrane Permeable-Phenotype (%)” value [4] of the same compound?
A: 7%

Q: What about the “Population Mitochondria Different-Phenotype (%)” value [4] of the same compound?
A: 92%

Q: What about the “Population Mitotic Cells (%)” value [4] of the same compound?
A: 11%

Q: And the “Population Normal (%)” value [4]?
A: 87%

Q: What about the “Population Pyknosed Nuclei (%)” value [4] of the same compound?
A: 83%

Q: And the “Population Tubulin-Different-Phenotype (%)” value [4]?
A: 92%

Q: What about the “Total Cell Count” value [4] of the same compound?
A: 156

Q: And the “Population Apoptotic (%)” value [5]?
A: 57%

Q: And the “Population Fragmented Nuclei (%)” value [5]?
A: 17%

Q: And the “Population Healthy Nuclei (%)” value [5]?
A: 47%

Q: And the “Population Hoechst High Intensity Objects (%)” value [5]?
A: 7%

Q: What about the “Population Membrane Permeable-Phenotype (%)” value [5] of the same compound?
A: 0%

Q: And the “Population Mitochondria Different-Phenotype (%)” value [5]?
A: 94%

Q: And the “Population Mitotic Cells (%)” value [5]?
A: 42%

Q: What about the “Population Normal (%)” value [5] of the same compound?
A: 92%

Q: What about the “Population Pyknosed Nuclei (%)” value [5] of the same compound?
A: 35%

Q: And the “Population Tubulin-Different-Phenotype (%)” value [5]?
A: 80%

Q: What about the “Total Cell Count” value [5] of the same compound?
A: 254

Q: What about the “Population Apoptotic (%)” value [6] of the same compound?
A: 48%

Q: What about the “Population Fragmented Nuclei (%)” value [6] of the same compound?
A: 3%

Q: What about the “Population Healthy Nuclei (%)” value [6] of the same compound?
A: 45%

Q: And the “Population Hoechst High Intensity Objects (%)” value [6]?
A: 3%

Q: And the “Population Membrane Permeable-Phenotype (%)” value [6]?
A: 5%

Q: And the “Population Mitochondria Different-Phenotype (%)” value [6]?
A: 91%

Q: What about the “Population Mitotic Cells (%)” value [6] of the same compound?
A: 51%

Q: And the “Population Normal (%)” value [6]?
A: 96%

Q: What about the “Population Pyknosed Nuclei (%)” value [6] of the same compound?
A: 51%

Q: What about the “Population Tubulin-Different-Phenotype (%)” value [6] of the same compound?
A: 86%

Q: What about the “Total Cell Count” value [6] of the same compound?
A: 154

Q: What about the “Population Apoptotic (%)” value [7] of the same compound?
A: 91%

Q: And the “Population Fragmented Nuclei (%)” value [7]?
A: 15%

Q: And the “Population Healthy Nuclei (%)” value [7]?
A: 8%

Q: What about the “Population Hoechst High Intensity Objects (%)” value [7] of the same compound?
A: 22%

Q: And the “Population Membrane Permeable-Phenotype (%)” value [7]?
A: 0%

Q: What about the “Population Mitochondria Different-Phenotype (%)” value [7] of the same compound?
A: 94%

Q: And the “Population Mitotic Cells (%)” value [7]?
A: 8%

Q: And the “Population Normal (%)” value [7]?
A: 77%

Q: What about the “Population Pyknosed Nuclei (%)” value [7] of the same compound?
A: 75%

Q: What about the “Population Tubulin-Different-Phenotype (%)” value [7] of the same compound?
A: 94%

Q: And the “Total Cell Count” value [7]?
A: 275

Q: What about the “Population Apoptotic (%)” value [8] of the same compound?
A: 92%

Q: What about the “Population Fragmented Nuclei (%)” value [8] of the same compound?
A: 6%

Q: What about the “Population Healthy Nuclei (%)” value [8] of the same compound?
A: 9%

Q: What about the “Population Hoechst High Intensity Objects (%)” value [8] of the same compound?
A: 16%

Q: And the “Population Mitochondria Different-Phenotype (%)” value [8]?
A: 92%

Q: And the “Population Mitotic Cells (%)” value [8]?
A: 7%

Q: What about the “Population Normal (%)” value [8] of the same compound?
A: 83%

Q: And the “Population Pyknosed Nuclei (%)” value [8]?
A: 84%

Q: And the “Population Tubulin-Different-Phenotype (%)” value [8]?
A: 92%

Q: What about the “Total Cell Count” value [8] of the same compound?
A: 158

Q: What about the “Population Apoptotic (%)” value [9] of the same compound?
A: 52%

Q: And the “Population Fragmented Nuclei (%)” value [9]?
A: 11%

Q: What about the “Population Healthy Nuclei (%)” value [9] of the same compound?
A: 70%

Q: And the “Population Hoechst High Intensity Objects (%)” value [9]?
A: 7%

Q: What about the “Population Membrane Permeable-Phenotype (%)” value [9] of the same compound?
A: 1%

Q: And the “Population Mitochondria Different-Phenotype (%)” value [9]?
A: 71%

Q: And the “Population Mitotic Cells (%)” value [9]?
A: 47%

Q: And the “Population Normal (%)” value [9]?
A: 92%

Q: What about the “Population Pyknosed Nuclei (%)” value [9] of the same compound?
A: 17%

Q: And the “Population Tubulin-Different-Phenotype (%)” value [9]?
A: 50%

Q: And the “Total Cell Count” value [9]?
A: 354

Q: What about the “Population Apoptotic (%)” value [10] of the same compound?
A: 36%

Q: And the “Population Fragmented Nuclei (%)” value [10]?
A: 6%

Q: And the “Population Healthy Nuclei (%)” value [10]?
A: 72%

Q: And the “Population Hoechst High Intensity Objects (%)” value [10]?
A: 4%

Q: What about the “Population Membrane Permeable-Phenotype (%)” value [10] of the same compound?
A: 2%

Q: What about the “Population Mitochondria Different-Phenotype (%)” value [10] of the same compound?
A: 52%

Q: And the “Population Mitotic Cells (%)” value [10]?
A: 63%

Q: What about the “Population Normal (%)” value [10] of the same compound?
A: 95%

Q: What about the “Population Pyknosed Nuclei (%)” value [10] of the same compound?
A: 21%

Q: And the “Population Tubulin-Different-Phenotype (%)” value [10]?
A: 66%

Q: And the “Total Cell Count” value [10]?
A: 226

Q: What about the “Population Apoptotic (%)” value [11] of the same compound?
A: 80%

Q: What about the “Population Fragmented Nuclei (%)” value [11] of the same compound?
A: 19%

Q: And the “Population Healthy Nuclei (%)” value [11]?
A: 22%

Q: And the “Population Hoechst High Intensity Objects (%)” value [11]?
A: 29%

Q: And the “Population Membrane Permeable-Phenotype (%)” value [11]?
A: 0%

Q: And the “Population Mitochondria Different-Phenotype (%)” value [11]?
A: 100%

Q: What about the “Population Mitotic Cells (%)” value [11] of the same compound?
A: 19%

Q: What about the “Population Normal (%)” value [11] of the same compound?
A: 70%

Q: And the “Population Pyknosed Nuclei (%)” value [11]?
A: 58%

Q: And the “Population Tubulin-Different-Phenotype (%)” value [11]?
A: 93%

Q: And the “Total Cell Count” value [11]?
A: 290

Q: And the “Population Apoptotic (%)” value [12]?
A: 93%

Q: And the “Population Fragmented Nuclei (%)” value [12]?
A: 3%

Q: What about the “Population Healthy Nuclei (%)” value [12] of the same compound?
A: 15%

Q: And the “Population Hoechst High Intensity Objects (%)” value [12]?
A: 14%

Q: What about the “Population Membrane Permeable-Phenotype (%)” value [12] of the same compound?
A: 5%

Q: What about the “Population Mitochondria Different-Phenotype (%)” value [12] of the same compound?
A: 95%

Q: What about the “Population Mitotic Cells (%)” value [12] of the same compound?
A: 6%

Q: And the “Population Normal (%)” value [12]?
A: 85%

Q: What about the “Population Pyknosed Nuclei (%)” value [12] of the same compound?
A: 80%

Q: And the “Population Tubulin-Different-Phenotype (%)” value [12]?
A: 100%

Q: And the “Total Cell Count” value [12]?
A: 148
